ChEMBL document CHEMBL3244385, “Antitumor anthracycline antibiotics. Structure-activity and structure-cardiotoxicity relationships of rubidazone analogues” (J Med Chem, 1978)

Experiments:
Rattus norvegicus [1] = organism: Rattus norvegicus; test: Cardiotoxicity in rat ECG model; conditions: in vivo
P388 [2] = test: In vivo antitumor activity against mouse P388 cells allografted in BDF/CDF mouse assessed as host survival time at 2 mg/kg, ip administered on days 1 to 9 relative to control; assay type: functional; conditions: route intraperitoneal
Summary of the method: (§1)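 P-388 lymphocytic leukemia, 10⁶ cells injected ip into BDF or CDF mice on day 0; drug given ip daily on days 1-9 at the stated dose. Read-out T/C: average survival time of treated mice as percent of untreated controls. Assays run by NCI Drug Research and Development Program.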

P388 [3] = test: In vivo antitumor activity against mouse P388 cells allografted in BDF/CDF mouse assessed as host survival time at 0.5 mg/kg, ip administered on days 1 to 9 relative to control; assay type: functional; conditions: route intraperitoneal
Summary of the method: as §1

Calf thymus DNA = test: Binding affinity to calf thymus DNA assessed as change in melting temperature at 5 uM by spectrophotometer analysis; assay type: nucleic-acid assay; conditions: Bos taurus
Summary of the method: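 Drug dissolved in Me2SO, diluted with buffer, then mixed with calf thymus DNA. Final mix: 0.01 M phosphate pH 7, 5×10^-5 M DNA, 5×10^-6 M drug, 10^-5 M EDTA, 5% Me2SO. Absorbance at 259 nm recorded every 30 s while heating at 18 °C/h. Tm is the midpoint of the corrected curve; the shift is taken against DNA alone.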

P388 [4] = test: In vivo antitumor activity against mouse P388 cells allografted in BDF/CDF mouse assessed as host survival time at 16 mg/kg, ip administered on days 1 to 9 relative to control; assay type: functional; conditions: route intraperitoneal
Summary of the method: as §1

L1210 [5] = test: Inhibition of DNA synthesis in mouse L1210 cells; assay type: functional; conditions: read-out: ED50 (the source's name)
P388 [6] = test: In vivo antitumor activity against mouse P388 cells allografted in BDF/CDF mouse assessed as host survival time at 0.125 mg/kg, ip administered on days 1 to 9 relative to control; assay type: functional; conditions: route intraperitoneal
Summary of the method: as §1

Rattus norvegicus [7] = organism: Rattus norvegicus; test: Cardiotoxicity in rat ECG model relative to adriamycin; conditions: in vivo
P388 [8] = test: In vivo antitumor activity against mouse P388 cells allografted in BDF/CDF mouse assessed as host survival time at 8 mg/kg, ip administered on days 1 to 9 relative to control; assay type: functional; conditions: route intraperitoneal
Summary of the method: as §1

[9] = Partition coefficient, log P of the compound; assay type: physicochemical; conditions: octanol/water
L1210 [10] = test: Inhibition of RNA synthesis in mouse L1210 cells; assay type: functional; conditions: read-out: ED50 (the source's name)
P388 [11] = test: In vivo antitumor activity against mouse P388 cells allografted in BDF/CDF mouse assessed as host survival time at 4 mg/kg, ip administered on days 1 to 9 relative to control; assay type: functional; conditions: route intraperitoneal
Summary of the method: as §1

P388 [12] = test: In vivo antitumor activity against mouse P388 cells allografted in BDF/CDF mouse assessed as host survival time at 1 mg/kg, ip administered on days 1 to 9 relative to control; assay type: functional; conditions: route intraperitoneal
Summary of the method: as §1

P388 [13] = test: In vivo antitumor activity against mouse P388 cells allografted in BDF/CDF mouse assessed as host survival time at 0.25 mg/kg, ip administered on days 1 to 9 relative to control; assay type: functional; conditions: route intraperitoneal
Summary of the method: as §1

[14] = Dissociation constant, pKa of Ar-COOH group of the compound; assay type: physicochemical
[15] = Half life in 0.01 M phosphate buffer at 10 uM at pH 7.4 at 50 degC; assay type: physicochemical
Summary of the method: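 Drug at 1×10^-5 M in 0.01 M phosphate, pH 7.4, 50 °C, no DNA. Absorbance followed continuously for 3 h at a drug-specific wavelength (345 or 259 nm). Buffer baseline subtracted. Data fit to A = ΣA0 + c·e^(-kt), with ΣA0 the absorbance of daunorubicin plus the […], and t1/2 derived from the fit.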

Row | SMILES | MCCD (Rattus norvegicus [1]) | T/C (P388 [2]) | T/C (P388 [3]) | ΔTm (Calf thymus DNA) | T/C (P388 [4]) | EC50 (L1210 [5]) | T/C (P388 [6]) | Ratio (Rattus norvegicus [7]) | T/C (P388 [8]) | logP [9] | EC50 (L1210 [10]) | T/C (P388 [11]) | T/C (P388 [12]) | T/C (P388 [13]) | pKa [14] | half-life at 10 µM [15]
1 | COc1cccc2c1C(=O)c1c(O)c3c(c(O)c1C2=O)C[C@@](O)(/C(CO)=N/NC(=O)c1ccc(Cl)c(Cl)c1)C[C@@H]3O[C@H]1C[C@H](N)[C@H](O)[C@H](C)O1.Cl | 20 mg/kg | 154% | 143% | 5.3 °C | 72% | 6.6 µM | 116% | 1.4 | 109% | 1.94 | 3.6 µM | 202% | 172% | 125% | 3.62 | –
2 | COc1cccc2c1C(=O)c1c(O)c3c(c(O)c1C2=O)C[C@@](O)(/C(C)=N/NC(=O)c1ccccc1)C[C@@H]3O[C@H]1C[C@H](N)[C@H](O)[C@H](C)O1.Cl [ZORUBICIN HYDROCHLORIDE] | 24 mg/kg | 170% | 140% | 11.7 °C | 112% | 2.2 µM | – | 1.8 | 164% | 1.04 | 1.2 µM | 192% | 152% | 133% | 4.19 | 5.4 h
3 | COc1cccc2c1C(=O)c1c(O)c3c(c(O)c1C2=O)C[C@@](O)(C(C)=O)C[C@@H]3O[C@H]1C[C@H](N)[C@H](O)[C@H](C)O1 [DAUNORUBICIN] | 14 mg/kg | 112% | 167% | – | – | 0.48 µM | – | 1.3 | – | 0.82 | 0.23 µM | 83% | 162% | 152% | – | –
4 | COc1cccc2c1C(=O)c1c(O)c3c(c(O)c1C2=O)C[C@@](O)(C(=O)CO)C[C@@H]3O[C@H]1C[C@H](N)[C@H](O)[C@H](C)O1.Cl [DOXORUBICIN HYDROCHLORIDE] | 11 mg/kg | 149% | 187% | 13.4 °C | – | 1.5 µM | – | 1 | – | 0.3 | 0.67 µM | 77% | 193% | 170% | – | –
5 | CCc1ccc(C(=O)N/N=C(\C)[C@]2(O)Cc3c(O)c4c(c(O)c3[C@@H](O[C@H]3C[C@H](N)[C@H](O)[C@H](C)O3)C2)C(=O)c2c(OC)cccc2C4=O)cc1.Cl | 20 mg/kg | 175% | 148% | 10.5 °C | 68% | 2.6 µM | 111% | 1.5 | 93% | 2.06 | 1.1 µM | 175% | 154% | 139% | 4.35 | –
6 | COc1cccc2c1C(=O)c1c(O)c3c(c(O)c1C2=O)C[C@@](O)(/C(CO)=N/NC(=O)c1ccccc1)C[C@@H]3O[C@H]1C[C@H](N)[C@H](O)[C@H](C)O1.Cl | 32 mg/kg | 154% | 126% | 8.9 °C | 128% | 14 µM | 103% | 2.4 | 201% | 0.52 | 8.8 µM | 172% | 154% | 99% | 4.19 | –
7 | COc1cccc2c1C(=O)c1c(O)c3c(c(O)c1C2=O)C[C@@](O)(/C(C)=N/NC(=O)c1ccc(-c2ccccc2)cc1)C[C@@H]3O[C@H]1C[C@H](N)[C@H](O)[C@H](C)O1.Cl | 40 mg/kg | 163% | 138% | 10.3 °C | 63% | 1.9 µM | 107% | 2.8 | 98% | 3 | 1 µM | 190% | 157% | 134% | 3.97 | –
